Measurements: ChEMBL document CHEMBL1129254, “3-[2-(N-phenylacetamide)]-1,5-benzodiazepines: orally active, binding selective CCK-A agonists” (J Med Chem, 1996)
pIC50: −log10 of the molar value.

Tests used:
[1] = species: Cavia porcellus; assay: Relative efficacy determined by the maximal contraction observed at 30 uM, standardized to CCK-8; type: functional
Procedure, shortened: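 Isolated guinea pig gallbladder contraction. Maximal contraction at 30 μM test ligand expressed relative to CCK-8 (1 μM) = 1.0; n ≥ 3.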

[2] = biological target: T1, Gastrin/cholecystokinin type B receptor (Homo sapiens, UniProt P32239); assay: Binding affinity against human Cholecystokinin type B receptor in CHO-K1 cells using [125I]-Bolton-Hunter CCK-8 as radioligand; type: cell-based
T1 sequence (P32239 whole entry): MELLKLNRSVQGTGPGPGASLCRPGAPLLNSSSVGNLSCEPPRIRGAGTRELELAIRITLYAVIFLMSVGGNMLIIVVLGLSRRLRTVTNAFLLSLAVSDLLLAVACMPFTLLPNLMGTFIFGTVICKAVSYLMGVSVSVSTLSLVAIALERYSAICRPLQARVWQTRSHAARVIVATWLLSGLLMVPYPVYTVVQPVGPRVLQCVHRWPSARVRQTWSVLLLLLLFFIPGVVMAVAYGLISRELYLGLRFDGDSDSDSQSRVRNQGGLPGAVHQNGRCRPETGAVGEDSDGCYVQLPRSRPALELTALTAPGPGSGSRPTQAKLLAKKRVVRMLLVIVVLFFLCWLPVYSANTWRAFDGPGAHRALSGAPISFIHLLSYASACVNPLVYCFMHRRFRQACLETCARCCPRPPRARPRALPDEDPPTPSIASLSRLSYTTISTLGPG

[3] = biological target: T2, Cholecystokinin receptor type A (Cavia porcellus) (UniProt Q63931); assay: In vitro agonist activity against Cholecystokinin type A receptor isolated from guinea pig gall bladder.; type: functional, tissue-based
T2 sequence (whole entry): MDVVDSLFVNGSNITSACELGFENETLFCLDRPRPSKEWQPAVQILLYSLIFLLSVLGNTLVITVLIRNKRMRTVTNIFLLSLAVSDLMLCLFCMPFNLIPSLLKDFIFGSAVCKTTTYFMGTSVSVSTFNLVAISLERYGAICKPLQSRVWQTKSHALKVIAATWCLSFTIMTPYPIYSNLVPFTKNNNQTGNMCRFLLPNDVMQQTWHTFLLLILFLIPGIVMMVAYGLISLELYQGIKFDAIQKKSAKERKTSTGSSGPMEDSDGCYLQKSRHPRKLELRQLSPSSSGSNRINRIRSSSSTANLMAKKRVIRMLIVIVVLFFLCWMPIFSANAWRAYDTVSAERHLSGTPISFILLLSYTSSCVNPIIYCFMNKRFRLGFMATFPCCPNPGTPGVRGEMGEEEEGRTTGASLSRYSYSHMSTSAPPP

[4] = biological target: T3, Cholecystokinin receptor type A (Homo sapiens, UniProt P32238); assay: Binding affinity against human Cholecystokinin type A receptor in membrane preparation isolated from CHO-K1 cells stably transfected with cDNA of human CCK-A using [125I]-Bolton-Hunter CCK-8 as radioligand; type: cell membranes
T3 sequence (P32238 whole entry): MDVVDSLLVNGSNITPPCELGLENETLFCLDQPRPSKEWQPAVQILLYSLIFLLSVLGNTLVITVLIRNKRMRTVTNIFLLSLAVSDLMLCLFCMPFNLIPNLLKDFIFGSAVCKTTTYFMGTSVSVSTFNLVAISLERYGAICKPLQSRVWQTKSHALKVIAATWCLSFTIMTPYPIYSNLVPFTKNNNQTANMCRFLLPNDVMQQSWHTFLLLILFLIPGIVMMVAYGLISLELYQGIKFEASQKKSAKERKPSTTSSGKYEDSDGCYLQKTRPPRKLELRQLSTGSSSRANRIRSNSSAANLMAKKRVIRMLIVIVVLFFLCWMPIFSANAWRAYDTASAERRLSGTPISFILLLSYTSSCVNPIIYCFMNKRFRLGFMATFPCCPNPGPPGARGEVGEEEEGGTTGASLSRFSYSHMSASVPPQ

[5] = tested on: Mus musculus; assay: Compound tested in vivo for mouse gallbladder emptying at 1.0 uM/kg, po; type: functional
[6] = tested on: Mus musculus; assay: Compound tested in vivo for mouse gallbladder emptying at 10 uM/kg, po; type: functional
[7] = tested on: Mus musculus; assay: Compound tested in vivo for mouse gallbladder emptying at 0.1 uM/kg, ip; type: functional

Structure (SMILES)	RE [1]	pIC50 [2]	ED50 [3] [nM]	pIC50 [4]	Activity [5] [%]	Activity [6] [%]	Activity [7] [%]
CC(C)N(C(=O)CN1C(=O)C(C)(NC(=O)Nc2ccccc2)C(=O)N(c2ccccc2)c2ccccc21)c1ccccc1 (configuration not stated)	0.5	6.55	> 10000				
CC(C)N(C(=O)CN1C(=O)C(CC(=O)Nc2ccccc2)(Cc2ccccc2)C(=O)N(c2ccccc2)c2ccccc21)c1ccccc1 (configuration not stated)		5.05		6.41			
CCC1(CC(=O)Nc2ccccc2)C(=O)N(CC(=O)N(c2ccccc2)C(C)C)c2ccccc2N(c2ccccc2)C1=O (configuration not stated)	0.6	6.10	780		45	42	68
CC(C)N(C(=O)CN1C(=O)C(NC(=O)Oc2ccccc2)C(=O)N(c2ccccc2)c2ccccc21)c1ccccc1 (configuration not stated)	0.2						
CC(C)N(C(=O)CN1C(=O)C(NC(=O)Nc2ccccc2)C(=O)N(c2ccccc2)c2ccccc21)c1ccccc1 (configuration not stated)	0.8		1600				78
CC(C)N(C(=O)CN1C(=O)C(C)(CC(=O)Nc2ccccc2)C(=O)N(c2ccccc2)c2ccccc21)c1ccccc1 (configuration not stated)	0.7	5.08	200	7.12	36	73	73
CC(C)N(C(=O)CN1C(=O)C(CC(=O)Nc2ccccc2)C(=O)N(c2ccccc2)c2ccccc21)c1ccccc1 (configuration not stated)	0.5	6.08	430	6.81	34		63
CC(C)N(C(=O)CN1C(=O)C(NC(=O)Cc2ccccc2)C(=O)N(c2ccccc2)c2ccccc21)c1ccccc1 (configuration not stated)	0.3						
CC(C)N(C(=O)CN1C(=O)C(OC(=O)Nc2ccccc2)C(=O)N(c2ccccc2)c2ccccc21)c1ccccc1 (configuration not stated)	0.2						
CSCC[C@H](NC(=O)[C@H](Cc1ccc(OS(=O)(=O)O)cc1)NC(=O)[C@@H](N)CC(=O)O)C(=O)NCC(=O)N[C@@H](Cc1c[nH]c2ccccc12)C(=O)N[C@@H](CCSC)C(=O)N[C@@H](CC(=O)O)C(=O)N[C@@H](Cc1ccccc1)C(N)=O [SINCALIDE]	1		2				
